Results taken from ChEMBL document CHEMBL2390933, “A class of pyrrole derivatives endowed with analgesic/anti-inflammatory activity” (Bioorg Med Chem, 2013).

Tests used:
Mus musculus [1] = assay: Analgesic activity in Swiss albino mouse inflammatory pain model assessed as inhibition of acetic acid-induced writhing at 40 mg/kg, po administered 30 mins prior to acetic acid challenge relative to vehicle-treated control; type: functional
Method in brief: (§1)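 Male Swiss albino mice (23–25 g), standard diet, water ad libitum, 23 ± 1 °C, 12 h light/dark cycle, randomised into groups. Compound or vehicle (suspended in 1% carboxymethylcellulose) given orally 30 min before ip 0.6% acetic acid. Writhes counted starting 5 min after injection. Reported as writhe count and % reduction versus vehicle-treated mice. Mean of 10 mice per group.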

Mus musculus [2] = assay: Analgesic activity in Swiss albino mouse inflammatory pain model assessed as inhibition of acetic acid-induced writhing at 20 mg/kg, po administered 30 mins prior to acetic acid challenge relative to vehicle-treated control; type: functional; method in brief: as §1
Mus musculus [3] = assay: Analgesic activity in Swiss albino mouse inflammatory pain model assessed as inhibition of acetic acid-induced writhing at 10 mg/kg, po administered 30 mins prior to acetic acid challenge relative to vehicle-treated control; type: functional; method in brief: as §1
Mus musculus [4] = assay: Analgesic activity in Swiss albino mouse inflammatory pain model assessed as inhibition of acetic acid-induced writhing at 5 mg/kg, po administered 30 mins prior to acetic acid challenge relative to vehicle-treated control; type: functional; method in brief: as §1
[5] = target: T1, Prostaglandin G/H synthase 1 (Mus musculus, UniProt P22437); assay: Inhibition of COX1 in mouse J774 cells using arachidonic acid as substrate assessed as inhibition of PGE2 production incubated for 15 mins prior to substrate addition measured after 30 mins by radioimmunoassay; type: cell-based
T1 sequence (P22437 whole entry): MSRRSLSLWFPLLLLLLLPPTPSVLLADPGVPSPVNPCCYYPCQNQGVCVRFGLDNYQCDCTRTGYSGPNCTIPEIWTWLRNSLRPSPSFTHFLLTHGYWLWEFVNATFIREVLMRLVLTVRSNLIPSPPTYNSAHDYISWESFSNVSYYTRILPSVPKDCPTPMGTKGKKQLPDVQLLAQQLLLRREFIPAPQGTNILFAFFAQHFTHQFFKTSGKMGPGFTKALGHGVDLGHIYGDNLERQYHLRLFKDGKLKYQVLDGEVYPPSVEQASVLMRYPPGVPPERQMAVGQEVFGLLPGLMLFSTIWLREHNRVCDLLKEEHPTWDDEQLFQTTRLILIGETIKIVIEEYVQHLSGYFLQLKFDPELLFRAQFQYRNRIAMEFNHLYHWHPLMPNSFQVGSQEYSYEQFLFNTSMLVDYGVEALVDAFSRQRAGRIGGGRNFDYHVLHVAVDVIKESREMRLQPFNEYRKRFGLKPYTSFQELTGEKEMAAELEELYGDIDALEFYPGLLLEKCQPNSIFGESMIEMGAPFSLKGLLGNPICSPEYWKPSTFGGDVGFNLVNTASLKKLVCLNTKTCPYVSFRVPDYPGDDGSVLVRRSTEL
Method in brief: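 J774 cells allowed to adhere 2 h at 37 °C, 5% CO2; medium swapped for FBS-free medium just before use. Pre-treatment with compounds (0.01–10 µM) for 15 min, then 30 min at 37 °C with 15 µM arachidonic acid to activate constitutive COX-1. Supernatant PGE2 by RIA; triplicate wells, mean of three experiments as % inhibition vs control; IC50 from sigmoidal variable-slope fit.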

J774 = assay: Selectivity index, ratio of IC50 for COX1 in mouse J774 cells to IC50 for COX2 in mouse J774 cells; type: cell-based
[6] = target: T2, Prostaglandin G/H synthase 2 (Mus musculus, UniProt Q05769); assay: Inhibition of COX2 in mouse J774 cells assessed as inhibition of LPS-induced PGE2 production by radioimmunoassay; type: cell-based
T2 sequence (Q05769 whole entry): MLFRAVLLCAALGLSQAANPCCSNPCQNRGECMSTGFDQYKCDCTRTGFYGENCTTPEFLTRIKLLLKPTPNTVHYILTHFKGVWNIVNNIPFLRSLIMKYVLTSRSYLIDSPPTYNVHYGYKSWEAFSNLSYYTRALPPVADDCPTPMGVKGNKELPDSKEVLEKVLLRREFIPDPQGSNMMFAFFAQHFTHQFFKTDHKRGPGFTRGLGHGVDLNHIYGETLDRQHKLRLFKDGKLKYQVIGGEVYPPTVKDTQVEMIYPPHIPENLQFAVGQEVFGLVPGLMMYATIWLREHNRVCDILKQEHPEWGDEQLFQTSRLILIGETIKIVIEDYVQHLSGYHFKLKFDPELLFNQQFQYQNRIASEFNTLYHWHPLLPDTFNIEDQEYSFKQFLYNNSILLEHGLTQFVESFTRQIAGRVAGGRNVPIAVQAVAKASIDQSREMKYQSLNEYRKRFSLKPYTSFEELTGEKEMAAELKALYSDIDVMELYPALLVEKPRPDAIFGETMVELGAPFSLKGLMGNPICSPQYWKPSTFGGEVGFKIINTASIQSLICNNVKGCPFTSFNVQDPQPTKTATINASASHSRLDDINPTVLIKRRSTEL

[7] = target: T3, Prostaglandin G/H synthase 2 (Mus musculus) (UniProt Q05769); assay: Ratio of celecoxib IC50 to compound IC50 for COX2 in mouse J774 cells; type: cell-based
T3 sequence (whole entry): T2 sequence (Q05769 whole entry)
Method in brief: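 The COX-2 IC50 was measured in J774 cells stimulated 24 h with E. coli LPS (10 µg/mL) with or without compound (0.01–10 µM). Supernatant PGE2 by RIA; triplicate wells, mean of three experiments; IC50 from a sigmoidal variable-slope fit. Celecoxib served as the reference for the index.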

Mus musculus [8] = assay: Analgesic activity in Swiss albino mouse inflammatory pain model assessed as inhibition of acetic acid-induced writhing at 1 mg/kg, po administered 30 mins prior to acetic acid challenge relative to vehicle-treated control; type: functional; method in brief: as §1
Homo sapiens = species on record: Homo sapiens; assay: Selectivity ratio of IC50 for platelet COX1 in human whole blood to IC50 for monocyte COX2 in human whole blood; type: tissue-based
[9] = target: Prostaglandin G/H synthase 1 (Homo sapiens, UniProt P23219); type: tissue-based, Blood
Prostaglandin G/H synthase 1 (Homo sapiens, UniProt P23219), sequence (P23219 whole entry): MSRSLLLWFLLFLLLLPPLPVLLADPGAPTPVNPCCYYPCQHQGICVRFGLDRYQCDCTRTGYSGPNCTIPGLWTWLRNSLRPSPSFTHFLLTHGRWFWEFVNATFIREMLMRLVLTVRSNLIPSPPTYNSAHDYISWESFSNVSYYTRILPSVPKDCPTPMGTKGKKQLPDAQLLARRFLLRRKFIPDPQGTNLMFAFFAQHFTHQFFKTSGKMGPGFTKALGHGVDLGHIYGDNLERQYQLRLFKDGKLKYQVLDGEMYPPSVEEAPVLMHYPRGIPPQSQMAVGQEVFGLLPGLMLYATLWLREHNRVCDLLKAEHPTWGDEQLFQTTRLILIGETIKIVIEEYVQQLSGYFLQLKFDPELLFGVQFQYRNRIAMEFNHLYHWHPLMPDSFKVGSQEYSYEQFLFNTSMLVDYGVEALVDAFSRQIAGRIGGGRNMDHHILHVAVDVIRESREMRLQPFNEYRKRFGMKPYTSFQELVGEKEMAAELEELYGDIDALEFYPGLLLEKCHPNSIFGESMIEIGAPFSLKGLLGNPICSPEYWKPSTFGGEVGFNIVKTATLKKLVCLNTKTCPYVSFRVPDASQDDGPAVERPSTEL

[10] = target: T4, Prostaglandin G/H synthase 2 (Homo sapiens, UniProt P35354); design: species or system Blood
T4 sequence (P35354 whole entry): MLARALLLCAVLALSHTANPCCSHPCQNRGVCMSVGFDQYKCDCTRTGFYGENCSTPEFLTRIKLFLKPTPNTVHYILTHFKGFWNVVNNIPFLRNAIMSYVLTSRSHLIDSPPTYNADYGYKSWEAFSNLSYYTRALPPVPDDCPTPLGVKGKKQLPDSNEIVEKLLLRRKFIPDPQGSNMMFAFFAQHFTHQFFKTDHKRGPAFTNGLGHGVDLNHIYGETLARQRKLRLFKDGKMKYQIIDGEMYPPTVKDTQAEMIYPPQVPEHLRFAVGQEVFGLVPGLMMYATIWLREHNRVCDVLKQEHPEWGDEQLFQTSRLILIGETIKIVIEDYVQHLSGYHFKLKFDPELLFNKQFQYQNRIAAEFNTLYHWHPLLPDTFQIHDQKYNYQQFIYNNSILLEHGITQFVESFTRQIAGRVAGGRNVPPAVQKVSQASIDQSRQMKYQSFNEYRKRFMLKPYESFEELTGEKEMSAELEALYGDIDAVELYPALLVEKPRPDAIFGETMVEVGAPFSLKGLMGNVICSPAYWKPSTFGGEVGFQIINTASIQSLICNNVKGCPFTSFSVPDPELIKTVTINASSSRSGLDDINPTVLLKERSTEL

| SMILES | inhibition in vivo at 40 mg/kg (Mus musculus [1]) [%] | inhibition in vivo at 20 mg/kg (Mus musculus [2]) [%] | inhibition in vivo at 10 mg/kg (Mus musculus [3]) [%] | inhibition in vivo at 5 mg/kg (Mus musculus [4]) [%] | IC50 [5] [µM] | Ratio IC50 (J774) | IC50 [6] [µM] | Ratio IC50 [7] | inhibition in vivo at 1 mg/kg (Mus musculus [8]) [%] | Ratio IC50 (Homo sapiens) | IC50 [9] [µM] | IC50 [10] [µM] |
| --- | --- | --- | --- | --- | --- | --- | --- | --- | --- | --- | --- | --- |
| Cc1c(C#N)cc(-c2ccc(S(C)(=O)=O)cc2)n1-c1ccc(F)cc1 | 45 | 33 | 36 | 5 | > 10 |  |  |  |  |  |  |  |
| Cc1c(/C=N\O)cc(-c2ccc(S(C)(=O)=O)cc2)n1-c1ccc(F)cc1 | 47 | 41 | 36 | 2 | > 10 | > 27.8 | 0.36 |  |  |  |  |  |
| Cc1c(C=O)cc(-c2ccc(S(C)(=O)=O)cc2)n1-c1cccc(F)c1 |  | 44 | 39 |  | > 10 | > 1050 | 0.0095 | 8 |  |  |  |  |
| Cc1ccc(-c2cc(C(F)(F)F)nn2-c2ccc(S(N)(=O)=O)cc2)cc1 [CELECOXIB] | 69 | 58 | 57 | 50 |  |  |  |  | 42 |  |  |  |
| Cc1c(C#N)cc(-c2ccc(S(C)(=O)=O)cc2)n1-c1ccccc1 | 59 | 42 | 28 |  | > 10 | > 27.8 | 0.36 |  |  |  |  |  |
| Cc1c(/C=N\O)cc(-c2ccc(S(C)(=O)=O)cc2)n1-c1ccc(F)c(F)c1 |  | 27 | 19 | 10 | > 10 | > 62.5 | 0.16 |  |  | 9.3 | 161 | 17.3 |
| Cc1c(/C=N\O)cc(-c2ccc(S(C)(=O)=O)cc2)n1-c1ccccc1 | 57 | 53 | 27 | 13 | > 10 | > 52.6 | 0.19 |  |  |  |  |  |
| Cc1c(C#N)cc(-c2ccc(S(C)(=O)=O)cc2)n1-c1cccc(F)c1 | 38 | 33 | 28 | 21 | > 10 | > 769 | 0.013 |  |  | 38.8 | 50.5 | 1.3 |
| Cc1c(C=O)cc(-c2ccc(S(C)(=O)=O)cc2)n1-c1ccccc1 | 30 | 32 | 23 |  | > 10 | > 294 | 0.034 |  |  |  |  |  |
| Cc1c(C=O)cc(-c2ccc(S(C)(=O)=O)cc2)n1-c1ccc(F)c(F)c1 | 60 | 52 | 53 | 50 | > 10 | > 143 | 0.07 |  | 36 | 4.8 | 71.4 | 14.8 |
| Cc1c(/C=N\O)cc(-c2ccc(S(C)(=O)=O)cc2)n1-c1cccc(F)c1 | 45 | 42 | 32 |  | > 10 | > 22.7 | 0.44 |  |  |  |  |  |
| Cc1c(C=O)cc(-c2ccc(S(C)(=O)=O)cc2)n1-c1ccc(F)cc1 | 31 | 30 |  | 5 | > 10 |  |  |  |  |  |  |  |
| Cc1c(C#N)cc(-c2ccc(S(C)(=O)=O)cc2)n1-c1ccc(F)c(F)c1 | 57 | 38 | 19 | 8 | > 10 | > 454 | 0.0022 | 36 |  |  |  |  |
